Measured values: publication PMC3873039 (Anti-Cancer Agents in Medicinal Chemistry, 2013)

How the values were obtained:
[1] = system: non-tumor cord blood (CD34+) cells; assay: CellTiter-Glo luminescent cell viability assay; format: cell-based; conditions: 24 h; for IC50: read-out: IC50 (50% inhibition of cellular proliferation), CD34+ non-tumour control cells, 24 h treatment; for The lowest dose of polyphenols at which there was a significant inhibition of cell proliferation compared to the vehicle control: CD34+ non-tumour control cells, doses 0, 2, 10, 50, 250, 500 µM, p<0.05
In short: (§1)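 Cells grown in RPMI 1640 with 10% FBS, 1.5 mM L-glutamine and penicillin/streptomycin at 37 °C, 5% CO2. Seeded at 2.5 x 10³ cells/well and exposed 24 h to ethanol-dissolved test compound (0, 2, 10, 50, 250, 500 µM) with 0.1% ethanol vehicle. ATP luminescence normalized to vehicle (100%). IC50 taken from linear regression. Lowest significant dose set by one-way ANOVA/Tukey, p<0.05. Triplicates, three independent experiments.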

KG1a [2] = assay: Hoechst 33342 nuclear morphological analysis of apoptosis; format: cell-based; conditions: Homo sapiens, KG-1a, 24 h, read-out: AP50 (50% induction of apoptosis), Hoechst 33342 staining (Hoe)
In short: (§2)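 Seeded at 0.5 x 10⁶ cells/well in 12-well plates and treated 24 h. Cells were pelleted (400 g, 5 min, 4 °C), washed in PBS, fixed in 4% paraformaldehyde, cytospun, air-dried, then stained with 10 μg/ml Hoechst 33342 for 10 min in the dark. Fluorescence microscopy: 200 cells counted, scored by condensed/intense nuclei, shrinkage, blebbing and apoptotic bodies. % apoptotic nuclei calculated. AP50 = concentration giving 50% apoptotic cells.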

JURKAT [3] = assay: NucView caspase 3 activity assay by flow cytometry; format: cell-based, human; conditions: 24 h; for EC50: Homo sapiens, Jurkat, read-out: AP50 (50% induction of apoptosis), Caspase 3 activity assay (C3); for The lowest dose of polyphenols at which there was a significant induction of apoptosis compared to the vehicle control: JURKAT, caspase 3 activity, p<0.05
In short: (§3)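 Seeded at 0.5 x 10⁶ cells/well and treated 24 h, with series of 0–50 or 0–250 µM depending on compound. Normalized to vehicle (0% apoptosis). Mean ± STD, three independent experiments in triplicate. One-way ANOVA/Tukey, p<0.05. AP50 = concentration giving 50% apoptotic cells.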

JURKAT [4] = assay: Hoechst 33342 nuclear morphological analysis of apoptosis; format: cell-based; conditions: Homo sapiens, 24 h, read-out: AP50 (50% induction of apoptosis), Hoechst 33342 staining (Hoe)
In short: as §2

MOLT-3 [5] = assay: as above; format: cell-based; conditions: Homo sapiens, MOLT-3, 24 h, read-out: AP50 (50% induction of apoptosis), Hoechst 33342 staining (Hoe)
In short: as §2

MOLT-3 [6] = assay: Cell cycle analysis, propidium iodide flow cytometry; format: cell-based, human; conditions: MOLT-3, IC50 dose, 24 h; for Percentage of cells in G0/G1 phase of cell cycle (significant accumulation): vehicle control G0/G1 = 64.5%
In short: (§4)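 Seeded at 0.5 x 10^6 cells per well in 12-well plates and treated 24 h at the IC50 concentration of each test compound from CellTiter-Glo. Cells were pelleted (400 g, 5 min), PBS-washed and fixed in 80% ethanol overnight at -20 °C. Staining used 50 µg/mL PI plus RNase overnight at 4 °C.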

U937 [7] = assay: Hoechst 33342 nuclear morphological analysis of apoptosis; format: cell-based; conditions: Homo sapiens, U-937, 24 h, read-out: AP50 (50% induction of apoptosis), Hoechst 33342 staining (Hoe)
In short: as §2

non-tumor cells (CD34+) [8] = assay: Hoechst 33342 nuclear morphological analysis of apoptosis; format: cell-based; conditions: 24 h, read-out: AP50 (50% induction of apoptosis), Hoechst 33342 staining (Hoe)
In short: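 CD34+ cells treated 24 h across the IC25–IC50 range, then pelleted (400 g, 4 °C) and fixed in 4% paraformaldehyde/PBS. Cytospins were air-dried and stained with 10 μg/ml Hoechst 33342 for 10 min in the dark, then viewed by fluorescence microscopy. 200 cells were scored per sample as % apoptotic nuclei (shrinkage, blebbing, chromatin condensation, apoptotic bodies). AP50 = concentration giving 50% apoptosis.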

K562 [9] = assay: CellTiter-Glo luminescent cell viability assay; format: cell-based, human; conditions: K562, 24 h, doses 0, 2, 10, 50, 250, 500 µM, p<0.05
In short: as §1

[10] = system: non-tumor progenitor cells (CD34+); assay: Cell cycle analysis, propidium iodide flow cytometry; format: cell-based; conditions: 24 h, within the IC50 ranges used to treat the leukemic cell lines
K562 [11] = assay: Cell cycle analysis, propidium iodide flow cytometry; format: cell-based, human; conditions: K562, IC50 dose, 24 h
In short: as §4

CCRF-CEM [12] = assay: CellTiter-Glo luminescent cell viability assay; format: cell-based, human; conditions: 24 h, doses 0, 2, 10, 50, 250, 500 µM, p<0.05
In short: as §1

KG1a [13] = assay: CellTiter-Glo luminescent cell viability assay; format: cell-based, human; conditions: 24 h; for IC50: Homo sapiens, KG-1a, read-out: IC50 (50% inhibition of cellular proliferation); for The lowest dose of polyphenols at which there was a significant inhibition of cell proliferation compared to the vehicle control: KG1a, doses 0, 2, 10, 50, 250, 500 µM, p<0.05
In short: as §1

CCRF-CEM [14] = assay: Cell cycle analysis, propidium iodide flow cytometry; format: cell-based, human; conditions: IC50 dose, 24 h, vehicle control G0/G1 = 41.9%
In short: as §4

U937 [15] = assay: NucView caspase 3 activity assay by flow cytometry; format: cell-based, human; conditions: for EC50: Homo sapiens, U-937, 24 h, read-out: AP50 (50% induction of apoptosis), Caspase 3 activity assay (C3); for The lowest dose of polyphenols at which there was a significant induction of apoptosis compared to the vehicle control: U937, caspase 3 activity, 24 h, p<0.05
In short: as §3

THP-1 [16] = assay: NucView caspase 3 activity assay by flow cytometry; format: cell-based, human; conditions: for EC50: Homo sapiens, THP-1, 24 h, read-out: AP50 (50% induction of apoptosis), Caspase 3 activity assay (C3); for The lowest dose of polyphenols at which there was a significant induction of apoptosis compared to the vehicle control: THP-1, caspase 3 activity, 24 h, p<0.05
In short: as §3

HL60 = assay: Hoechst 33342 nuclear morphological analysis of apoptosis; format: cell-based; conditions: Homo sapiens, HL-60, 24 h, read-out: AP50 (50% induction of apoptosis), Hoechst 33342 staining (Hoe)
In short: as §2

CCRF-CEM [17] = assay: as above; format: cell-based; conditions: Homo sapiens, 24 h, read-out: AP50 (50% induction of apoptosis), Hoechst 33342 staining (Hoe)
In short: as §2

KG1a [18] = assay: Cell cycle analysis, propidium iodide flow cytometry; format: cell-based, human; conditions: IC50 dose, 24 h; for Percentage of cells in G0/G1 phase of cell cycle (significant accumulation): vehicle control G0/G1 = 44.6%
In short: as §4

K562 [19] = assay: Hoechst 33342 nuclear morphological analysis of apoptosis; format: cell-based; conditions: Homo sapiens, K562, 24 h, read-out: AP50 (50% induction of apoptosis), Hoechst 33342 staining (Hoe)
In short: as §2

non-tumor cells (CD34+) [20] = assay: NucView caspase 3 activity assay by flow cytometry; format: cell-based; conditions: 24 h; for EC50: read-out: AP50 (50% induction of apoptosis), Caspase 3 activity assay (C3); for The lowest dose of polyphenols at which there was a significant induction of apoptosis compared to the vehicle control: CD34+ non-tumour control cells, caspase 3 activity, p<0.05
THP-1 [21] = assay: Hoechst 33342 nuclear morphological analysis of apoptosis; format: cell-based; conditions: Homo sapiens, THP-1, 24 h, read-out: AP50 (50% induction of apoptosis), Hoechst 33342 staining (Hoe)
In short: as §2

| SMILES | IC50 [1] [µM] | The lowest dose of polyphenols at which there was a significant inhibition of cell proliferation compared to the vehicle control [1] [µM] | EC50 (KG1a [2]) [µM] | EC50 (JURKAT [3]) [µM] | The lowest dose of polyphenols at which there was a significant induction of apoptosis compared to the vehicle control (JURKAT [3]) [µM] | EC50 (JURKAT [4]) [µM] | EC50 (MOLT-3 [5]) [µM] | EC50 (U937 [7]) [µM] | EC50 (non-tumor cells (CD34+) [8]) [µM] | The lowest dose of polyphenols at which there was a significant inhibition of cell proliferation compared to the vehicle control (K562 [9]) [µM] | Cell cycle arrest in non-tumour control cells [10] | The lowest dose of polyphenols at which there was a significant inhibition of cell proliferation compared to the vehicle control (CCRF-CEM [12]) [µM] | IC50 (KG1a [13]) [µM] | The lowest dose of polyphenols at which there was a significant inhibition of cell proliferation compared to the vehicle control (KG1a [13]) [µM] | Percentage of cells in G0/G1 phase of cell cycle (significant accumulation) (CCRF-CEM [14]) | EC50 (U937 [15]) [µM] | The lowest dose of polyphenols at which there was a significant induction of apoptosis compared to the vehicle control (U937 [15]) [µM] | EC50 (THP-1 [16]) [µM] | The lowest dose of polyphenols at which there was a significant induction of apoptosis compared to the vehicle control (THP-1 [16]) [µM] | EC50 (HL60) [µM] | other results |
| --- | --- | --- | --- | --- | --- | --- | --- | --- | --- | --- | --- | --- | --- | --- | --- | --- | --- | --- | --- | --- | --- |
| O=C1c2cccc(O)c2C(=O)c2c(O)cc(CO)cc21 [Aloe - Emodin, Aloe-emodin] | > 500 | 500 | 360 | 50 | 50 | 130 | 150 | 195 | > 500 | 50 | No Arrest <500µM | 50 | 310 | 50 | G0/G1 =49% | 50 | 50 | > 250 | 50 | 190 | Percentage of cells in G0/G1 phase of cell cycle (significant accumulation) (MOLT-3 [6]): G0/G1 = 68%; Percentage of cells in G2/M phase of cell cycle (significant accumulation) (K562 [11]; vehicle control G2/M = 13.6%): G2/M =20%; EC50 (CCRF-CEM [17]): 150 µM; Percentage of cells in G0/G1 phase of cell cycle (significant accumulation) (KG1a [18]): G0/G1 =50%; EC50 (K562 [19]): 500 µM; EC50 (non-tumor cells (CD34+) [20]): > 250 µM; The lowest dose of polyphenols at which there was a significant induction of apoptosis compared to the vehicle control (non-tumor cells (CD34+) [20]): 250 µM; EC50 (THP-1 [21]): 283 µM |
| O=c1cc(-c2ccc(O)cc2)oc2cc(O)cc(O)c12 [Apigenin] | > 500 | 500 | 235 | 35 | 50 | 90 | 125 | 130 | > 500 | 10 | No Arrest ≤250µM | 10 | 500 | 10 | G0/G1 =52.2% | 45 | 50 | 110 | 10 | 129 | Percentage of cells in S phase of cell cycle (significant accumulation) (MOLT-3 [6]; vehicle control S = 24.8%): S =35%; Percentage of cells in S phase of cell cycle (significant accumulation) (K562 [11]; vehicle control S = 32.06%): S =50.2%; EC50 (CCRF-CEM [17]): 100 µM; Percentage of cells in S phase of cell cycle (significant accumulation) (KG1a [18]; vehicle control S = 34.6%): S = 50%; EC50 (K562 [19]): 190 µM; EC50 (non-tumor cells (CD34+) [20]): > 250 µM; The lowest dose of polyphenols at which there was a significant induction of apoptosis compared to the vehicle control (non-tumor cells (CD34+) [20]): 250 µM; EC50 (THP-1 [21]): 220 µM |
| O=C(O)c1cc(O)c2c(c1)C(=O)c1cccc(O)c1C2=O [Rhein] | 380 | 250 | > 500 | > 250 | 50 | > 500 | 265 | 140 | > 500 | 50 | No Arrest <50µM | 50 | 169 | 50 | G0/G1 =54% | 60 | 50 | 50 | 50 | > 500 | Percentage of cells in G0/G1 phase of cell cycle (significant accumulation) (MOLT-3 [6]): G0/G1=72%; EC50 (CCRF-CEM [17]): 250 µM; Percentage of cells in G0/G1 phase of cell cycle (significant accumulation) (KG1a [18]): G0/G1 =49%; EC50 (K562 [19]): > 500 µM; EC50 (non-tumor cells (CD34+) [20]): > 250 µM; The lowest dose of polyphenols at which there was a significant induction of apoptosis compared to the vehicle control (non-tumor cells (CD34+) [20]): 50 µM; EC50 (THP-1 [21]): 60 µM |
